In ChEMBL document CHEMBL3045352, “Papyracillic acid, a phytotoxic 1,6-dioxaspiro[4,4]nonene produced by Ascochyta agropyrina Var. nana, a potential mycoherbicide for Elytrigia repens biocontrol” (J Agric Food Chem, 2009):
The source made the active and inactive calls.

Experiments:
Format in all cases: functional, organism-based
[1] = test system: Candida tropicalis; assay: Antimicrobial activity against Candida tropicalis assessed as growth inhibition at 50 ug/disk
Method in brief: (§1)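 Paper-disk assay against C. tropicalis, X. campestris and B. subtilis. Standard testing used 50 μg per disk. For concentration dependence, doses ran from 1.5 to 100 μg/disk. Each bioassay was run twice with at least three replicates. Means were compared by Fisher's LSD.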

[2] = test system: Elymus repens; assay: Mycoherbicidal activity against Elymus repens (couch grass) assessed as decrease in length of necrotic lesions at 1 mg/ml by leaf-disk puncture assay
Method in brief: (§2)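 Leaf disk-puncture bioassay on leaves of host and nonhost plants. Compound was applied at 1 mg/mL, and necrosis was read 3 days post-application. Each bioassay was run twice with at least three replicates. Error bars are standard error, and means were compared by Fisher's LSD.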

[3] = test system: Cirsium arvense; assay: Mycoherbicidal activity against Cirsium arvense (Canada thistle) assessed as decrease in length of necrotic lesions at 1 mg/ml by leaf-disk puncture assay; method in brief: as §2
[4] = test system: Bacillus subtilis; assay: Antimicrobial activity against Bacillus subtilis assessed as zone of lysis at 50 ug/disk; method in brief: as §1
[5] = test system: Xanthomonas campestris; assay: Antimicrobial activity against Xanthomonas campestris assessed as zone of lysis at 50 ug/disk; method in brief: as §1
[6] = test system: Hordeum vulgare; assay: Mycoherbicidal activity against Hordeum vulgare (barley) assessed as decrease in length of necrotic lesions at 1 mg/ml by leaf-disk puncture assay; method in brief: as §2
[7] = test system: Chenopodium album; assay: Mycoherbicidal activity against Chenopodium album assessed as decrease in length of necrotic lesions at 1 mg/ml by leaf-disk puncture assay; method in brief: as §2
[8] = test system: Phleum pratense; assay: Mycoherbicidal activity against Phleum pratense (timothy grass) assessed as decrease in length of necrotic lesions at 1 mg/ml by leaf-disk puncture assay; method in brief: as §2
[9] = test system: Cirsium arvense; assay: Mycoherbicidal activity against Cirsium arvense (Canada thistle) assessed as decrease in length of necrotic lesions at 0.5 mg/ml by leaf-disk puncture assay
Method in brief: (§3)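 Dose-response leaf disk-puncture on E. repens and C. arvense leaves. Concentrations ran from 0.06 to 2 mg/mL (0.6-20 μg/disk), and necrotic symptoms were scored 2 days post-application. Each bioassay was run twice with at least three replicates. Means were compared by Fisher's LSD.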

[10] = test system: Sonchus arvensis; assay: Mycoherbicidal activity against Sonchus arvensis (field sow-thistle) assessed as decrease in length of necrotic lesions at 1 mg/ml by leaf-disk puncture assay; method in brief: as §2
[11] = test system: Rosa pendulina; assay: Mycoherbicidal activity against Rosa pendulina assessed as decrease in length of necrotic lesions at 1 mg/ml by leaf-disk puncture assay; method in brief: as §2
[12] = test system: Cannabis sativa; assay: Mycoherbicidal activity against Cannabis sativa (hemp) assessed as decrease in length of necrotic lesions at 1 mg/ml by leaf disk puncture assay; method in brief: as §2
[13] = test system: Xanthomonas campestris; assay: Antimicrobial activity against Xanthomonas campestris assessed as zone of lysis at 6.25 ug/disk; method in brief: as §1
[14] = test system: Trifolium pratense; assay: Mycoherbicidal activity against Trifolium pratense (red clover) assessed as decrease in length of necrotic lesions at 1 mg/ml by leaf-disk puncture assay; method in brief: as §2
[15] = test system: Bacillus subtilis; assay: Antimicrobial activity against Bacillus subtilis assessed as zone of lysis at 6.25 ug/disk; method in brief: as §1
[16] = test system: Elymus repens; assay: Mycoherbicidal activity against Elymus repens (couch grass) assessed as decrease in length of necrotic lesions at 0.5 mg/ml by leaf-disk puncture assay; method in brief: as §3
[17] = test system: Taraxacum officinale; assay: Mycoherbicidal activity against Taraxacum officinale (dandelion) assessed as decrease in length of necrotic lesions at 1 mg/ml by leaf-disk puncture assay; method in brief: as §2
[18] = test system: Rumex confertus; assay: Mycoherbicidal activity against Rumex confertus (Asian dock) assessed as decrease in length of necrotic lesions at 1 mg/ml by leaf-disk puncture assay; method in brief: as §2
[19] = test system: Candida tropicalis; assay: Antimicrobial activity against Candida tropicalis assessed as growth inhibition at 6.25 ug/disk; method in brief: as §1

C=C1[C@H](C)[C@](C)(OC)O[C@]12OC(=O)C=C2OC
active: growth inhibition (GI) [1] | Activity [2] | Activity [3] | Activity [4] | Activity [5]

COC1=CC(=O)O/C1=C(/COC(C)=O)C(C)C(C)=O (stereo unspecified)
active: Activity [2] | Activity [4] | Activity [5]

C=C(C(=O)/C(=C\C(=O)OC)OC)C(C)C(C)=O (stereo unspecified)
active: Activity [3]

COC1=CC(=O)O/C1=C(\COC(C)=O)C(C)C(C)=O (stereo unspecified)
active: Activity [2] | Activity [3]

C=C1[C@H](C)[C@](C)(O)O[C@]12OC(=O)C=C2OC
active: Activity [6] | Activity [7] | Activity [8] | Activity [9] | Activity [10] | Activity [11] | Activity [13] | Activity [14] | Activity [15] | Activity [16] | Activity [2] | Activity [17] | Activity [3] | Activity [18] | growth inhibition (GI) [19]
inactive: Activity [12]

C=C(C(C)C(C)=O)C1(OC(C)=O)OC(=O)C=C1OC (stereo unspecified)
active: Activity [2] | Activity [3] | Activity [4] | Activity [5]
